{"data": "Results of several laboratories", "cell line": "IGROV-1", "effect on": "cell growth or viability"}
{"Structure (SMILES)": "COc1ccc(C(=O)/C=C/c2ccc3c(c2)OCCO3)cc1S(N)(=O)=O", "method": "SRB", "tested at": "10 µM", "measurement": "inhibition", "value": "36%"}
{"Structure (SMILES)": "COc1ccc(-c2ccc(-c3ccc(C(=N)N)nc3)s2)cc1Cl", "method": "SRB", "measurement": "GI50", "value": "1780 nM"}
{"Structure (SMILES)": "S=C([S][Au-][P+](CCCCCC[P+]([Au-][S]C(=S)n1cccn1)(c1ccccc1)c1ccccc1)(c1ccccc1)c1ccccc1)n1cccn1", "measurement": "GI50", "value": "2260 nM"}
{"Structure (SMILES)": "COc1ccc(C(=O)/C=C/c2cccc3ccccc23)cc1S(N)(=O)=O", "method": "SRB", "time": "48 h", "measurement": "GI50", "value": "2300 nM"}
{"Structure (SMILES)": "COc1ccc(-c2ccc(-c3ccc(C(=N)N)nc3)s2)cc1", "method": "SRB", "measurement": "GI50", "value": "1840 nM"}
{"Structure (SMILES)": "COc1cccc(Oc2ccccc2NC(=O)CNC(=O)c2cccc3ccccc23)c1", "method": "SRB", "time": "48 h", "measurement": "GI50", "value": "1050 nM"}
{"Structure (SMILES)": "Cc1cc(C)n(C(=S)[S][Au][PH](CCCCCC[PH]([Au][S]C(=S)n2nc(C)cc2C)(c2ccccc2)c2ccccc2)(c2ccccc2)c2ccccc2)n1", "measurement": "GI50", "value": "1190 nM"}
{"Structure (SMILES)": "COc1cc2c3cc1Oc1c(OC)c(OC)cc4c1[C@@H](Cc1ccc(O)c(c1)Oc1ccc(cc1)C[C@@H]3N(C)CC2)N(C)CC4", "time": "72 h", "measurement": "IC50", "value": "29.6 µM"}
